According to article PMC9870020 (Tissue Barriers, 2022):

Tests used:
[1] = cited from earlier work
[2] = 2 mM; cited from earlier work
[3] = concentration of 625 µM; cited from earlier work
[4] = tested on: Caco-2 epithelial cell layers; assay: Permeability of fluorescent markers; assay type: cell-based; conditions: Caco-2 layers
Summary of the method: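 Caco-2 cells (passage 35–39) were grown 21 days on collagen-coated 0.33 cm2 inserts (0.4 µm pores) and equilibrated 30 min in warm HBSS. Test compound with FD-4 (0.25 mM) or other marker in HBSS was applied apically. Basolateral fluorescence (ex 485/em 520 nm) was read over 180 min against a calibration curve to give Papp. TEER was measured before and after. Triplicates, mean ± S.D.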

epithelial cell layers = conditions: cited from earlier work
[5] = tested on: nasal epithelial cell layers; conditions: cited from earlier work
epithelial cells = conditions: cited from earlier work

Q: For `CCCCCCCCCC(=O)[O-].[Na+]` [C10, sodium caprate], which “Toxicity of C10” value [1] is on record?
A: no toxicity was demonstrated

Q: For `CCCCCCCCCCCCOS(=O)(=O)[O-].[Na+]` [SDS, Sodium dodecylsulfate], which “Toxicity of SDS” value [2] is on record?
A: toxic

Q: With `CC(C)(C)[C@]1(O)CC2OC(=O)CC23C(=O)OC2OC(=O)[C@H](O)C231` (stereo partly shown) [bilobalide, Bilobalide] as the compound, how does the Cytotoxicity of bilobalide [3] read?
A: no cytotoxicity

Q: Which “Permeability of FD-4 (Papp) in the presence of L-R5 analogues” value ([4]; Figure 6A, peptides 50 µM, FD-4 0.25 mM, 180 min, mean n = 3) does the source give for L-myr-ARRAR [LW-5] here?
A: significantly lower than with L-R5

Q: For L-myr-ARRWR [L-R5], which “Molecular weight limit of opening of TJs caused by L-R5” value ([4]; L-R5 50 µM, from sodium fluorescein, FD-4 and FD-150 permeability) is on record?
A: 150 kDa

Q: And the “Permeability of sodium fluorescein in the presence of L-R5” value ([4]; Figure 5, L-R5 50 µM, 180 min, mean n = 3)?
A: higher permeability compared to FD-4

Q: And the “Passage of the peptide across epithelial cell layers” value (epithelial cell layers)?
A: not to cross epithelial cell layers

Q: What about the “Reversibility of TJ modulation by the peptide” value [5] of the same compound?
A: rapidly reversible

Q: What about the “Size of molecules transported paracellularly with L-R5” value ([5]; nasal epithelial cell layers in vitro, previously shown) of the same compound?
A: up to 4 kDa

Q: And the “Epithelial cytotoxicity in vitro” value (epithelial cells)?
A: lack of epithelial cytotoxicity
